ChEMBL document CHEMBL2406959, “Synthesis and evaluation of diaryl sulfides and diaryl selenide compounds for antitubulin and cytotoxic activity” (Bioorg Med Chem Lett, 2013)

Test system: not listed separately
Test: Inhibition of bovine brain tubulin polymerization incubated for 15 mins prior to GTP addition measured after 20 mins by spectrophotometry
Set-up: species or system Bos taurus
Details: not given

SMILES	IC50 [µM]
COc1ccc([Se]c2cc(OC)c(OC)c(OC)c2)cc1	0.62
COc1ccc([Se][Se]c2ccc(OC)cc2)cc1	1.7
COc1ccc(Sc2cc(OC)c(OC)c(OC)c2)cc1[N+](=O)[O-]	2.8
COc1cc(SSc2cc(OC)c(OC)c(OC)c2)cc(OC)c1OC	5.4
COc1ccc(Sc2cc(OC)c(OC)c(OC)c2)cc1N	0.74
COc1ccc([Se]c2ccc(OC)cc2)cc1	> 20

Biological target: Tubulin
Test: Inhibition of tubulin (unknown origin) polymerization after 20 mins
Type: protein-complex assay, Homo sapiens
Details: not given

SMILES	IC50 [µM]
COc1ccc(/C=C\c2cc(OC)c(OC)c(OC)c2)cc1[N+](=O)[O-]	1.8

Test system: PC-3
Test: Cytotoxicity against human PC3 cells after 48 hrs by sulforhodamine B assay
Type: functional, cell-based
Details: PC-3, 48 h

SMILES	IC50 [µM]
COc1ccc([Se]c2cc(OC)c(OC)c(OC)c2)cc1	0.08
COc1ccc([Se][Se]c2ccc(OC)cc2)cc1	1.99
COc1ccc(Sc2cc(OC)c(OC)c(OC)c2)cc1[N+](=O)[O-]	0.2
COc1cc(SSc2cc(OC)c(OC)c(OC)c2)cc(OC)c1OC	6.75
COc1ccc(/C=C\c2cc(OC)c(OC)c(OC)c2)cc1O [COMBRETASTATIN A4]	1
COc1ccc(Sc2cc(OC)c(OC)c(OC)c2)cc1N	0.53
COc1ccc([Se]c2ccc(OC)cc2)cc1	8.8

Organism: Bos taurus
Test: Displacement of [3H]colchicine from bovine brain tubulin at 1 uM after 10 mins by scintillation counting analysis relative to control
Details: not given

SMILES	inhibition [%]
COc1ccc([Se]c2cc(OC)c(OC)c(OC)c2)cc1	74
COc1ccc(Sc2cc(OC)c(OC)c(OC)c2)cc1N	74

Test system: MCF7
Test: Cytotoxicity against human MCF7 cells after 96 hrs by sulforhodamine B assay
Type: functional, cell-based
Details: MCF7, 96 h
How it was run: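 Human MCF-7 breast cancer cells incubated with compounds for 96 h at 37 °C.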

SMILES	IC50 [µM]
COc1ccc([Se]c2cc(OC)c(OC)c(OC)c2)cc1	0.01
COc1ccc([Se][Se]c2ccc(OC)cc2)cc1	> 10
COc1ccc(Sc2cc(OC)c(OC)c(OC)c2)cc1[N+](=O)[O-]	1
COc1cc(SSc2cc(OC)c(OC)c(OC)c2)cc(OC)c1OC	> 10
COc1ccc(/C=C\c2cc(OC)c(OC)c(OC)c2)cc1O [COMBRETASTATIN A4]	0.006
COc1ccc(Sc2cc(OC)c(OC)c(OC)c2)cc1N	0.008
COc1ccc([Se]c2ccc(OC)cc2)cc1	> 10

Test system: HT-29
Test: Cytotoxicity against human HT-29 cells after 48 hrs by sulforhodamine B assay
Type: functional, cell-based
Details: HT-29, 48 h
How it was run: (§1)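 Human 786 (kidney), HT-29 (colon) and PC-3 (prostate) cancer cells exposed to compounds for 48 h at 37 °C.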

SMILES	IC50 [µM]
COc1ccc([Se]c2cc(OC)c(OC)c(OC)c2)cc1	0.28
COc1ccc([Se][Se]c2ccc(OC)cc2)cc1	59.5
COc1ccc(Sc2cc(OC)c(OC)c(OC)c2)cc1[N+](=O)[O-]	0.63
COc1cc(SSc2cc(OC)c(OC)c(OC)c2)cc(OC)c1OC	76.5
COc1cccc2c1C(=O)c1c(O)c3c(c(O)c1C2=O)C[C@@](O)(C(=O)CO)C[C@@H]3O[C@H]1C[C@H](N)[C@H](O)[C@H](C)O1 [DOXORUBICIN]	0.44
COc1ccc(Sc2cc(OC)c(OC)c(OC)c2)cc1N	1.31
COc1ccc([Se]c2ccc(OC)cc2)cc1	210

Organism: Bos taurus
Test: Displacement of [3H]colchicine from bovine brain tubulin at 5 uM after 10 mins by scintillation counting analysis relative to control
Details: not given

inhibition [%]	SMILES
58	COc1ccc(Sc2cc(OC)c(OC)c(OC)c2)cc1[N+](=O)[O-]
9	COc1cc(SSc2cc(OC)c(OC)c(OC)c2)cc(OC)c1OC
95	COc1ccc(Sc2cc(OC)c(OC)c(OC)c2)cc1N

SMILES	inhibition [%]
COc1ccc([Se]c2cc(OC)c(OC)c(OC)c2)cc1	94
COc1ccc([Se][Se]c2ccc(OC)cc2)cc1	34

Test system: not listed separately
Test: Cytotoxicity against human 786 cells after 48 hrs by sulforhodamine B assay
Type: functional, cell-based
Details: not given
How it was run: as §1

SMILES	IC50 [µM]
COc1ccc([Se]c2cc(OC)c(OC)c(OC)c2)cc1	0.68
COc1ccc([Se][Se]c2ccc(OC)cc2)cc1	20.7
COc1ccc(Sc2cc(OC)c(OC)c(OC)c2)cc1[N+](=O)[O-]	1.71
COc1cc(SSc2cc(OC)c(OC)c(OC)c2)cc(OC)c1OC	112
COc1cccc2c1C(=O)c1c(O)c3c(c(O)c1C2=O)C[C@@](O)(C(=O)CO)C[C@@H]3O[C@H]1C[C@H](N)[C@H](O)[C@H](C)O1 [DOXORUBICIN]	0.33
COc1ccc(/C=C\c2cc(OC)c(OC)c(OC)c2)cc1O [COMBRETASTATIN A4]	5
COc1ccc(Sc2cc(OC)c(OC)c(OC)c2)cc1N	1.24
